Key:
[1] = Antiproliferative activity against human PBMC assessed as reduction in cell viability after 70 hrs by Quanti-blue assay; type: cell-based
In short: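 QB fluorescence viability assay; hPBMCs purified by density centrifugation from purchased human blood, stored frozen, resuspended in RPMI-1640 with 10% heat-inactivated FBS, HEPES, pyruvate, non-essential amino acids and BME; seeded at 10^6 cells/mL. Compounds at 50 μM, 70 h plus 2 h with detection reagent; λex 530/λem 590 nm. Three independent repeats.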

Histone deacetylase 2 = Histone deacetylase 2 (Homo sapiens, UniProt Q92769); test: Inhibition of full length recombinant human HDAC2 expressed in baculovirus expression system using fluorogenic peptide RHKK(Ac) as substrate by fluorescence assay
Chain of Histone deacetylase 2 (Q92769 whole entry): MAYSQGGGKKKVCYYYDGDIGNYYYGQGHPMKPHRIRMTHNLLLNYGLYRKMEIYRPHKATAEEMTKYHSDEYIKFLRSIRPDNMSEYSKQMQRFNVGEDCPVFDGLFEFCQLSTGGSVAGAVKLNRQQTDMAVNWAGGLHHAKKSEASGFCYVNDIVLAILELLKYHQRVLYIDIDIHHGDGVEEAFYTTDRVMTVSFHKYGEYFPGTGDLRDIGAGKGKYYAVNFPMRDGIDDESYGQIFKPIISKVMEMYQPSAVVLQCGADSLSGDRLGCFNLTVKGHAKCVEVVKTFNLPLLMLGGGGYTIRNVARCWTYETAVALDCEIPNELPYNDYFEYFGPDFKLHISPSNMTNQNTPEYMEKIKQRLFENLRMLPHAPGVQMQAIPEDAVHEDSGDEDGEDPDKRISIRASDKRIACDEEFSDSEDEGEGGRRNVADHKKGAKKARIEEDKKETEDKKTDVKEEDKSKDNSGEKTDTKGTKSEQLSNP

HCT-116 = test: Antiproliferative activity against human HCT116 cells assessed as reduction in cell viability after 72 hrs by MTS-PMS assay; type: functional; settings: Homo sapiens, HCT-116, 72 h
In short: (§1)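 MTS-PMS viability test. Cells were seeded at 3,000/well and left 24 h at 37 °C, 5% CO2, then exposed to compound for 72 h. Screening was at 50 μM for HCT116 and MCF-7 and […], with final DMSO ≤1%. MTS:PMS was mixed 20:1, added for 3 h, and absorbance read at 490 nm. At least two independent runs were done, each in triplicate.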

MCF7 = test: Antiproliferative activity against human MCF7 cells assessed as reduction in cell viability after 72 hrs by MTS-PMS assay; settings: MCF7, 72 h
[2] = Immunomodulatory activity in human TALL-104 cells assessed as effect on degranulation by measuring augmentation of CD3-stimulated anti-LAMP fluorescence at 100 uM preincubated for 30 mins followed by anti-LAMP addition and incubated for 50 mins in the dark by flow cytometric analysis relative to control; type: functional
MDA-MB-231 = test: Antiproliferative activity against human MDA-MB-231 cells assessed as reduction in cell viability after 72 hrs by MTS-PMS assay; type: functional; settings: MDA-MB-231, 72 h; in short: as §1
MOLT-4 = test: Antiproliferative activity against human MOLT4 cells assessed as reduction in cell viability after 70 hrs by Quanti-blue assay; type: functional; settings: Homo sapiens, MOLT-4, 70 h
In short: (§2)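 Quanti-Blue viability kit. HuT-78 and Molt-4 cells were grown in RPMI-1640 and seeded at 10^5 cells/mL. Compounds were screened at 50 μM for 70 h, with detection reagent present for the final 2 h. Fluorescence was read at ex 530/em 590 nm. IC50 from dose-response came from linear regression. Three independent runs.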

HuT78 = test: Antiproliferative activity against human HUT78 cells assessed as reduction in cell viability after 70 hrs by Quanti-blue assay; type: functional; settings: Homo sapiens, HuT78, 70 h; in short: as §2

| Structure (SMILES) | GI50 at 70 h [1] | IC50 (Histone deacetylase 2) | GI50 (HCT-116) | GI50 (MCF7) | Activity [2] | GI50 (MDA-MB-231) | GI50 (MOLT-4) | GI50 (HuT78) |
| --- | --- | --- | --- | --- | --- | --- | --- | --- |
| C=CCOC(=O)NCCCC(=O)NCCc1ccccc1 | > 50 µM | > 1 µM | > 50 µM | > 50 µM | 87% | > 50 µM | > 50 µM | > 50 µM |
| CC(=O)NCCCC(=O)NCCc1ccccc1 | > 50 µM | > 1 µM | > 50 µM | > 50 µM | 83% | > 50 µM | > 50 µM | > 50 µM |
| CCOC(=O)NCCCC(=O)Nc1ccc(CO[Si](C)(C)C(C)(C)C)cc1 | > 50 µM | > 1 µM | > 50 µM | 23.7 µM | 126% | > 50 µM | > 50 µM | > 50 µM |
| CCNC(=O)OCCCC(=O)NCCc1ccccc1 | > 50 µM | > 1 µM | > 50 µM | > 50 µM | 100% | > 50 µM | > 50 µM | > 50 µM |
| COC(=O)NCCCC(=O)NCCc1ccccc1 | > 50 µM | > 1 µM | > 50 µM | > 50 µM | 81% | > 50 µM | > 50 µM | > 50 µM |
| CCC(=O)NCCCC(=O)NCCc1ccccc1 | > 50 µM | > 1 µM | > 50 µM | > 50 µM | 91% |  | > 50 µM | > 50 µM |
| CCOC(=O)NCCCC(=O)NCCC(C)C | > 50 µM | > 1 µM | > 50 µM | > 50 µM | 88% | > 50 µM | > 50 µM | > 50 µM |
| CCOC(=O)NCCCC(=O)NCCNC(=O)OC(C)(C)C | > 50 µM | > 1 µM | > 50 µM | > 50 µM | 95% | > 50 µM | > 50 µM | > 50 µM |
| CCOC(=O)NCCCCCC(=O)Nc1ccccc1 | > 50 µM | > 1 µM | > 50 µM | > 50 µM |  | > 50 µM | > 50 µM | > 50 µM |
| CCCOC(=O)NCCCC(=O)NCCc1ccccc1 | > 50 µM | > 1 µM | > 50 µM | > 50 µM | 94% | > 50 µM | > 50 µM | > 50 µM |
| O=C(CCCCCCC(=O)Nc1ccccc1)NO [VORINOSTAT] |  |  |  | 29.1 µM |  |  |  |  |
| CCOC(=O)NCCCCC(=O)NCc1ccccc1 | > 50 µM | > 1 µM | > 50 µM | > 50 µM | 93% | > 50 µM | > 50 µM | > 50 µM |
| CCOC(=O)NCCCC(=O)NCCc1cccc(F)c1 | > 50 µM | > 1 µM | > 50 µM | > 50 µM | 90% | > 50 µM | > 50 µM | > 50 µM |
| CCOC(=O)NCC(=O)NCCc1ccccc1 | > 50 µM | > 1 µM | > 50 µM | > 50 µM | 86% | > 50 µM | > 50 µM | > 50 µM |
| CC(=O)SCCC(=O)NCCCC(=O)NCCc1ccccc1 | > 50 µM | > 1 µM | > 50 µM | > 50 µM | 77% | > 50 µM | > 50 µM | > 50 µM |
| CCOC(=O)NCCCC(=O)Nc1nc(-c2cccc([N+](=O)[O-])c2)cs1 | > 50 µM | > 1 µM | > 50 µM | > 50 µM | 58% | > 50 µM | > 50 µM | > 50 µM |
| COc1cccc2c1C(=O)c1c(O)c3c(c(O)c1C2=O)C[C@@](O)(C(=O)CO)C[C@@H]3O[C@H]1C[C@H](N)[C@H](O)[C@H](C)O1 [DOXORUBICIN] |  |  | 21.4 µM |  |  | 10.7 µM |  |  |
